Screens from PubChem BioAssay.
The list is not random: actives were taken first. Their share in the collection is about 2.2%.
MT stabilize HCS: microtubule stabilizers in HeLa cells; HeLa tubulin immunostaining HCS, 24 h; share of cells brighter than vehicle mean+2SD; 200,000 tested, 0.83% active; % tubulin-high responders, % at 10 µM;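 active = plate Z-score above 3 for both tubulin-high and condensed-nucleus cell shares, with cell loss under 80%, at 10 µM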;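 also: anti alpha tubulin signal scored within the nucleus-defined area of each cell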
BaF3 parental: parental Ba/F3 viability inhibition as JAK2V617F counter-screen | CellTiter-Glo ATP luminescence | inhibition, % at 5.6 µM | 220,000 tested, 1.1% active;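 active = inhibition above a per-campaign cutoff, the mean inhibition of all tested compounds plus 3 SD, cut at about 27% in these data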
IEC-6 tox: kills IEC-6 intestinal cells in KLF5 counter-screen; 290,000 tested, 0.78% active; AID 1825; IEC-6 cytotoxicity, luminescence viability; inhibition, % at 5 µM; in the data active = inhibition above about 22%
b-catenin transl: alters nuclear translocation of beta-catenin in HeLa cells; immunofluorescence imaging; 190,000 tested, 0.3% active; nuclear translocation activity, % at 5 µM;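 active = nuclear translocation activity above 50% at 5 µM, with a well cell count of 50 or more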;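 also: per-cell ratio of nuclear to cytoplasmic median beta-catenin stain intensity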
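Test system: human HeLa cell line; Doses: 5 µM primary, 0.02–20 µM confirmation; Incubation: 24 h compound exposure, 37°C; Detection: beta-catenin immunofluorescence imaging with DAPI; Read-out: beta-catenin nuclear/cytoplasmic ratio, % activation.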
APP transl inh: APP translation inhibition | 190,000 tested, 0.82% active | AID 1285 | SH-SY5Y APP 5'UTR-luciferase reporter, luminescence | inhibition, % at 2 µM;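 active = inhibition above a set limit, derived from the sample mean plus 3 SD, cut at about 45% in these data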
Ba/F3 V617F tox: lowers viability of Ba/F3 cells expressing EpoR and JAK2V617F | ATP luminescence | inhibition, % at 5.6 µM | 220,000 tested, 1.1% active;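 active = inhibition above the campaign mean plus 3 SD over all tested compounds, cut at about 24% in these data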;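 also: cytokine-independent growth of Ba/F3 cells driven by EpoR plus mutant JAK2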
BaF3 tox 2: parental Ba/F3 viability inhibition for JAK2V617F counter-screen; 580 tested, 31% active; AID 1520; inhibition, % at 5.6 µM; CellTiter-Glo luminescence; cells kept alive by added IL-3; shares compounds with Ba/F3 V617F tox;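 active = cell growth inhibition above the hit limit set in the earlier mutant JAK2 cell screen, cut at about 27% in these data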
JAK2V617F conf: Ba/F3 EpoR-JAK2V617F viability loss, confirmation | AID 1521 | CellTiter-Glo luminescence | 580 tested, 66% active | shares compounds with Ba/F3 V617F tox | inhibition, % at 5.6 µM;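 active = mean inhibition above the hit cutoff derived in the earlier primary screen, cut at about 25% in these data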;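 also: higher means lower luminescence from reduced cell ATP and viability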
Numbers stand for hits; . = inactive; / = not tested or not shown.

SMILES | MT stabilize HCS | BaF3 parental | IEC-6 tox | b-catenin transl | APP transl inh | Ba/F3 V617F tox | BaF3 tox 2 | JAK2V617F conf
Cc1ccc(Nc2nc(-c3ccc(O)c(O)c3)cs2)nc1 | . | . | . | . | . | 92 | 95 | 99
O=C(CCC(=O)N/N=C/c1c[nH]c2ccccc12)NCc1ccccc1 | . | . | . | . | . | . | / | /
COc1cc(CNC(=O)c2ccc3oc(C(C)C)nc3c2)cc(OC)c1 | / | / | . | / | / | / | / | /
COc1ccc(C(=O)COc2ccc3c(C)cc(=O)oc3c2)cc1 | / | / | . | / | / | / | / | /
CC(=O)n1cc(N(C(=O)CCl)c2ccc([N+](=O)[O-])cc2)c2ccccc21 | / | . | . | . | / | 63 | 46 | 100
Cc1ccc(C)c(-c2nc3ccc(N)cc3[nH]2)c1 | . | . | . | / | . | 33 | 35 | 54
COc1cc(/C=C2\SC(=Nc3ccccc3OC)NC2=O)ccc1O | / | / | . | / | / | / | / | /
O=[N+]([O-])c1ccc2c(c1)N([O-])C1(CCCCC1)[N+]2=O | / | . | . | . | / | . | / | /
CN(C)CCCN(Cc1ccccc1)C(=S)Nc1ccc(SC(F)F)cc1 | . | . | . | . | . | 36 | . | 45
COc1ccc(-n2nnnc2S(=O)(=O)CC(=O)N2CCCCC2)cc1 | . | . | . | / | . | 27 | . | 88
CCOC(=O)c1cc(C#N)c(N2CCOCC2)nc1-c1ccccc1 | . | . | . | . | . | . | / | /
O=[N+]([O-])c1cccc(S(=O)(=O)N2CCCCC2c2cccnc2)c1 (centres undefined) | / | / | . | / | / | / | / | /
COc1ccccc1CC(=O)O/N=C(\N)Cc1cccc2ccccc12 | . | . | . | . | . | 34 | . | .
c1coc(CNc2nc3ccccc3s2)c1 | / | / | . | / | / | / | / | /
CC(=O)Nc1ccc(Nc2nc(-c3cc4ccccc4oc3=O)cs2)cc1 | / | / | . | / | / | / | / | /
CC(=O)n1cc(N(C(=O)CCl)c2ccccc2)c2ccccc21 | / | . | . | . | / | 96 | 98 | 99
Cc1nc([N+](=O)[O-])c(Br)n1Cc1ccc(Cl)c(Cl)c1 | . | . | . | . | . | 46 | . | 85
O=C(NCc1nnc2c(C(F)(F)F)cc(Cl)cn12)c1cccs1 | / | / | . | / | / | / | / | /
CCn1c(=O)c(=O)[nH]c2cc(C(=O)NC3CC3)ccc21 | . | . | . | . | . | . | / | /
CC(C)CCNC(=O)C(c1ccco1)N(CCCO)C(=O)Cn1nnc(-c2ccc(F)cc2)n1 (centres undefined) | . | . | . | . | . | 49 | . | .
CC(/C=C/c1ccccc1)=N\NC(=O)Cn1cncn1 | / | . | . | . | / | 31 | . | .
Nc1ccc2nc(-c3cc(Cl)c(N)c(Cl)c3)[nH]c2c1 | . | . | . | . | . | 24 | 31 | 53
Nc1ccc(Nc2nc(-c3cc4ccccc4oc3=O)cs2)cc1 | . | . | . | . | . | 84 | 77 | 99
CC(=O)c1cccc(NC(=O)/C=C/c2ccc([N+](=O)[O-])s2)c1 | . | . | . | . | 81 | 101 | 106 | 100
COc1cc2c(c(OC)c1OC)C(=O)CC2 | / | . | . | . | / | . | / | /
SMILES | MT stabilize HCS | BaF3 parental | IEC-6 tox | b-catenin transl | APP transl inh | Ba/F3 V617F tox | BaF3 tox 2 | JAK2V617F conf
CCCCN1CN(Cc2ccccc2)CNC1=S | . | . | . | . | . | 41 | . | .
Cc1nc2c3ccccc3nc(NNC(=O)CCC(=O)NCCN3CCN(c4ccccc4)CC3)n2n1 | / | / | . | / | / | / | / | /
Cc1ccc(-c2csc(NC(=O)c3ccc(F)cc3)c2C(=O)O)cc1 | / | / | . | / | / | / | / | /
NC(=O)/C(=N\OC(=O)c1ccco1)c1nc(-c2ccc(Br)cc2)cs1 | . | . | . | . | . | 31 | . | 31
O=C(Nc1ccc(C#Cc2ccccc2)cc1)C1CC1 | . | . | . | . | . | 38 | . | .
CCn1c(SCc2c(F)cccc2Cl)nnc1-c1ccco1 | . | . | . | / | . | 27 | . | .
COc1cccc(/C=N/Nc2ncnc3scc(-c4ccccc4)c23)c1O | . | . | . | . | 89 | 41 | 92 | 98
O=c1[nH]c(/C=C/c2ccc(Br)cc2)nc2ccccc12 | / | / | . | / | / | / | / | /
C=CCNC(=O)c1onc(CSc2ccc(Cl)cc2)c1C(=O)NCC=C | / | / | / | . | / | / | / | /
Oc1c(C(Nc2nc3ccccc3s2)c2ccco2)ccc2cccnc12 (centres undefined) | . | . | . | . | 68 | 26 | 35 | 89
O=C(NNC(=O)c1ccccc1[N+](=O)[O-])c1ccc(NC(=O)c2ccccc2)cc1 | / | / | . | / | / | / | / | /
O=C(O)CC1(CC(=O)Nc2ccccc2N2CCOCC2)CCCC1 | / | . | . | . | / | . | / | /
COc1ccc(C(=O)CCC(C)(C)[N+](=O)[O-])cc1 | . | . | . | . | . | . | / | /
O=C(NC1C=CS(=O)(=O)C1)c1sc2ccccc2c1Cl (centres undefined) | . | . | . | . | . | 27 | . | 59
CCN(CC)c1ccc(/C=N/Nc2nc3ccccc3[nH]2)cc1 | . | . | 41 | . | . | 50 | . | 64
COc1ccc(/C=N/NC(=O)CCn2cnc(-c3ccccc3)c2-c2ccccc2)cc1 | . | . | 40 | 60 | 89 | 47 | 62 | 94
CN=c1scc(-c2ccc([N+](=O)[O-])cc2)n1/N=C/c1ccco1 | . | . | . | . | . | . | / | /
O=C(COc1cccc(NC(=O)c2cccc([N+](=O)[O-])c2)c1)c1ccc(F)cc1 | . | . | . | . | / | . | / | /
O=C(Cn1cc(Cl)c([N+](=O)[O-])n1)NCCC1=CCCCC1 | / | / | . | / | / | / | / | /
Cc1ccc(C=Nc2ccccc2C(N)=O)cc1 | 31 | . | . | / | . | 42 | 37 | 78
COc1ccc(CC2=CC(=O)c3ccccc3C2=O)cc1 | / | / | . | / | / | / | / | /
O=[N+]([O-])c1cc(Oc2cccnc2)cc([N+](=O)[O-])c1 | . | . | . | / | . | . | / | /
O=C(/C=C/c1ccc(O)c(O)c1)c1ccc(S(=O)(=O)N2CCCCCC2)cc1 | . | . | . | . | . | 44 | . | 85
COc1cccc(/C=N/Nc2nc3ccccc3[nH]2)c1O | / | . | . | . | / | 77 | 59 | 89
CCCCN(CC)Cc1ccc(CNC(=O)Nc2ccc(F)cc2)o1 | . | . | . | / | . | 48 | . | 39
Cc1ccc(O)c(C2=Nc3ccccc3N=C(c3cccc([N+](=O)[O-])c3)C2)c1 | . | . | . | . | . | . | / | /
Cc1ccc(C)c(Cn2nnc3c(=O)[nH]c(C(=O)NCC4CCCO4)nc32)c1 (centres undefined) | . | . | . | . | . | 28 | . | .
Cc1cc(=O)oc2cc(OCCCC[n+]3ccccc3)ccc12 | / | . | . | . | / | . | / | /
COc1cccc(C(=O)COc2cccc(NC(=O)c3cccc([N+](=O)[O-])c3)c2)c1 | . | . | . | . | . | 42 | . | .
O=C(CSc1nc2ccccc2s1)N/N=C/c1ccc(C(=O)O)cc1 | . | . | . | . | . | . | / | /
